The chains are these.
B1: tRNA (parent)
chain: GUUCCGUUGGCGUAAUGGUAACGCGUCUCCCUCCUAAGGAGAAGACUGCGGGUUCGAGUCCCGUACGGAACG

Variants at the floor of the assay were thinned out.

The data set covers variants of B1. Nature of the data set: yeast fitness relative to wild type (ratio to wild type); higher = fitter; tRNA-Arg(CCU), competitive growth, 37 C, YPD. Put shortly: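 Start and end populations of a pooled competition were compared by 100-nucleotide paired-end sequencing of gene amplicons. The Saccharomyces cerevisiae strains carried tRNA-Arg(CCU) gene variants at the native genomic locus, synthesised with a 3% per-site mutation rate at 69 sites, and competed in YPD at 37°C for 24 hours in six parallel replicates. Darwinian fitness relative to wild type was based on the change in genotype frequencies. Genotypes required ≥ 100 starting reads, and estimates < 0.5 were set to 0.5.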
For GUUCCGUUGGCGUAAUGGUAACGCGUCUCCCUCCUAAGGAGAAGACUGCGGCUUCGAGUCCCGUACGGUUCG [G52C A69U A70U], the yeast fitness was at most 0.5. Take GUUCCGUUGGCGUAAUGGUAACGCGUCUCCCUCCUUAGGAGAAGACUGCGGGUUCGAGUCCCGUACGGAACG [A36U]: the yeast fitness was 0.714.

Consider GUUUCGAUGGCGUAAUGGUAACGCGUCUCCCUGCUAAGGAGCAGACUGCGGGUUCGAGUCCCGUACGGAACG [C4U U7A C33G A42C], for which the yeast fitness was at most 0.5.

For the variant GUUCCGUUGGCGUAAUGGUACCGCGUCUCCCUCCUAAGGAGAAGACUGCGGGUUCAGGUCCCGUAUGGAACG [A21C G56A A57G C66U], the yeast fitness was at most 0.5. Take GUUCCGUUGGCGUAAUGGUAACGCGUCUACCUUCUAAGGAGAAGACAGCGGGUUCGAGUCCCGUACGGAACG [C29A C33U U47A]: the yeast fitness is at most 0.5. Take GUUCCGUUGCCGUAAUGGUAACGCGUCUCCCUCCUAAGGAGAAGACUGUGGGUUCGAGUCCUGUACGGAACG [G10C C49U C62U]: the yeast fitness is at most 0.5. Next, GUUCCGUUGGCGUAAUAGUAACGCGUCUUCCUUCUAAGGAGAAGACUGCGGGUUCGAGUGCCGUGCGGAACG [G17A C29U C33U C60G A65G]: at most 0.5; GUUCCGUUGGCGUAAUCGUAACGCGUCUCCCUCCUAAGGAGAAAACUACGGGUUCGAGUCCCGUACGGAACG [G17C G44A G48A]: 0.529; GUUCCGUUGGCGUAAUGCUAACACCCCUCCCUCCUAGGGAGACGACUGCGGGUUGGAGUCCCGUACGAAACG [G18C G23A G25C U26C A37G A43C C55G G68A]: at most 0.5. Turning to GUUCCGUUGGCGUAAUGGUAUCGCGUCUCCCUCCUAACGAGAAGACUGCGGGUUCGAGUCCCGUCCGGAACG [A21U G38C A65C], the yeast fitness was at most 0.5. For the variant GUUCCGUUGGUGUGAUGGUGACGGGUCUCCCUCCUAAGGAGAAGACUGCGGGUUCGAGUCCCGUACGGAACG [C11U A14G A20G C24G], the yeast fitness is at most 0.5.

As to GUUCCGUUGGCGUAAUGGUUACGCGUCUAUCUCCUUAGGAGAAGACUGCGGGUUCGAGUCCCGUACGGAACG [A20U C29A C30U A36U], the yeast fitness is at most 0.5. For GUUCCGAUCGCGUAAUCGUAACGCGUCUCCCUCCUAAGGAGAAGACUACGGGUUCGAGUCCAGUACGGAACG [U7A G9C G17C G48A C62A] the value was at most 0.5. For GUCCCGUUGGCGUAAUGGUAACGCGUCUCCCUCCUAAGGAGAAGACUGCGGGUUCGAGUCCUGUACAGAACG [U3C C62U G67A] the value was 0.587; for GUUCCGUUGGGGUAAUGGUAACGUGUCUCCCUCCUAAGGAGGAGACUGCGGGUUCGAGUCCCGUACGGAACG [C11G C24U A42G], at most 0.5. Take GUUCCGUCAGCGUAAUGGUAAGGCGUCUCCCGCCUAAGGAGAAGACUGGGGGUUCGAGUCCCGUACGGAACG [U8C G9A C22G U32G C49G]: the yeast fitness is at most 0.5.

In the case of GUUCCGUUGGCGUAAUAGUAACGCGUCUCCCUCCUUAGGAGAAGACUGUGGGUUCGAGUCCUGUACGGAACG [G17A A36U C49U C62U], the yeast fitness is at most 0.5. Next, GUUCCGUUGGCGUAAUGGUAACGUGUCUCCCUCCUAAGGAGAAGAAUGCGGGUUUGACUCCCGUACGGAACG [C24U C46A C55U G58C]: 0.793. In the case of GUUCCGUUGGCGUAAUGGUAACGCGUCUCCCUCCCAAGGCGAAGACUGCGGGUUCGAGUCGCGUACGGAACG [U35C A40C C61G], the yeast fitness is at most 0.5. For GUUCCGUUGGCGUAAUAGUAACGCCUCUCCCUCCUAAGGUGAAGACUGCGGGUUCGAGUCCCAUACGGAACG [G17A G25C A40U G63A], the yeast fitness was at most 0.5.

Consider GUUCCGUUGGCGUAAUGGUAAGGCGUGUCCGUCCUAAGGAGAAGACUGCGGGUUCGUGUCCCGUACGGAACG [C22G C27G C31G A57U], for which the yeast fitness was at most 0.5.

On to GUUCCGUUGGCGUAAUGGUAACGCGUCUCCCUUCUAAGGACAAGACUGCGGGUUCGAGUCCCGUACGGAACG [C33U G41C], for which the yeast fitness came to 0.708. With GUUCCGUUGGCGUCAUGGUGAUGCGUCUCUCUCCUAAGGAGAAGACUGCGGGUUCGAGUCCCGUACGGAACG [A14C A20G C22U C30U], the yeast fitness is at most 0.5. Next, GUUCCGUUGGCGAAAAGGUAACGCGUCUCCCUCCUAAGGAGAAGACUGAGGGUUCGAGUCUGGUACGGAACG [U13A U16A C49A C61U C62G]: at most 0.5; GUUCCGUCGGCGUAAUGGUAACGCGUCUCCCUCCUAAGGAGAAGACUGUGGGUUCGAGUCCCGUACGGAACG [U8C C49U]: 0.903; GUUUCGUUGGCGGAAUGGUAACGCGUCUCCCUCCUAAGGAGAAGACUGAGGGUUUGAGUUUCGUACGGAACG [C4U U13G C49A C55U C60U C61U]: at most 0.5. For GUUCCGUAGGCGUAAUGGCAACGCGUCUCCCUCCUAAGGAGAAGACUCCGGGUUCGAGACCCGUAUGGAACG [U8A U19C G48C U59A C66U], the yeast fitness was 0.671. Next, GUUUCGUUGGCGUAAUGGUAACGCGUCUCCCUCCUAAGGAGAAGACUGCGGGUUCGAGUGCCGUACGGCACG [C4U C60G A69C]: 0.52; GUUCGGUUGGCGAAAUGGAAACGCGUCUCUCUCCUAAGGAGAAGACUGCGGGUUCGAGUCCCGUACGGAUCG [C5G U13A U19A C30U A70U]: at most 0.5; GUUCCGCUGGCGUAAUGGUAACGCGUCUCCCUCCUAAGGAGAAGACUGCGGGUUCGAGUCCCGGACGGCACG [U7C U64G A69C]: 0.603. On to GUUCCGUUGGCGUAAUGGUAACGAGUAACCCUCCUAAGGAGAAGACUGCGGGUUCGAGUCCCGUACGGAUCG [C24A C27A U28A A70U], for which the yeast fitness is at most 0.5. With GUUCCGUUCGCGUAAUGGUAACGCGUCUCCCUCCUAAGGAAAAGACUGCGGGUUUGAGACCCGUACGGAUCG [G9C G41A C55U U59A A70U], the yeast fitness was at most 0.5. Next, GUUCCGUUGGCGUAAUGGUACCGCCGCUCCCUCCUAAGGAGAAGACUGCGGGUUCGAGGCCCGUCCGGAACG [A21C G25C U26G U59G A65C]: at most 0.5; GUUGCGUUGGCGUAAUGGUAACACGUCUGCCUCCUACGGAGAAGACUGCGGGUUCGAGUGCCGUACGGAACG [C4G G23A C29G A37C C60G]: 0.808.

As for GGUCCGUUGGCGUAAUGGUAACGCGUUUCCCUCCUAAGGAGAAGAUUGCGGGUUCGAGUCCCAUACGGAACG [U2G C27U C46U G63A], the yeast fitness stood at 0.811.

In the case of GUUCCGUUGGCGUAAUGGUAACGCGUCUCCCUCCUAAGCAGAAGACUGCGGGUUCGAGUCCCGUACAGAGCG [G39C G67A A70G], the yeast fitness is 0.648. In the case of GUUCCGUUGGCGUAAUGGUAACGCCUCUCCAUCCUAAGGAGAUGACUGCGGGUACGAGUCCCGUACGGAACG [G25C C31A A43U U54A], the yeast fitness is at most 0.5.

As for GUUCCGUUGGCGUAAUGGUAACGCGUCUCCCUCAUAACGAGAUGACUGCGGGUUCGAGUCCCGUACGGAACG [C34A G38C A43U], the yeast fitness stood at 0.588.
